The subject of test [1] is Rattus norvegicus. The experiment in a line: Pressor activity in ganglion-blocked vagotomized rat assessed as rise in blood pressure at 250 ng/kg/min, iv administered as infusion measured after 10 mins relative to control. It counts as functional. Summed up:
(§1)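 Vagotomized, ganglion-blocked rats were infused with the analogue. Rise in blood pressure (mmHg) was read at 3, 10 and 30 min of infusion. Values are mean ± error over several rats per analogue.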

Test [2] in a line: Antagonist activity at angiotensin 2 receptor in rabbit aortic strip assessed as inhibition of contractile activity. The conditions noted are these: Oryctolagus cuniculus; read-out: pA2 (converted). Summed up:
(§2)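 Rabbit aortic strips; the antagonist opposes angiotensin II-induced contraction. pA₂ is the negative log molar antagonist concentration that reduces the effect of a doubled agonist concentration to that of a single one. It is derived as pA₂ = (log K₂)/n, where n is the slope of log(dose ratio − 1) vs. −log antagonist concentration and K₂ is the y-intercept.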

For test [3], the system named is Rattus norvegicus. The experiment in a line: Pressor activity in ganglion-blocked vagotomized rat assessed as angiotensin 2 ED20 at 250 ng/kg/min, iv administered as infusion measured during infusion.
Test [4] deals with Rattus norvegicus. The test is described as follows: Pressor activity in ganglion-blocked vagotomized rat assessed as rise in angiotensin 2 ED20 at 250 ng/kg/min, iv administered as infusion measured during infusion relative to untreated control.
Test [5] relates to Rattus norvegicus. The experiment in a line: Pressor activity in ganglion-blocked vagotomized rat assessed as rise in blood pressure at 250 ng/kg/min, iv administered as infusion measured after 30 mins relative to control. It is filed as functional. Summed up:
as §1

Test [6] concerns Rattus norvegicus. The experiment in a line: Pressor activity in ganglion-blocked vagotomized rat assessed as rise in blood pressure at 250 ng/kg/min, iv administered as infusion measured after 3 mins relative to control. It counts as functional. Summed up:
as §1

A further test is filed under the species Oryctolagus cuniculus. The experiment in a line: Binding affinity to angiotensin 2 receptor in rabbit aortic strip. In outline: as §2
Test [7] deals with Rattus norvegicus. The test is described as follows: Pressor activity in ganglion-blocked vagotomized rat administered as bolus injection relative to [Asp1,Ile8]angiotension 2. It counts as functional. Summed up: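 Vagotomized, ganglion-blocked rats received a bolus injection of the analogue. Pressor activity is expressed as percent relative to [Asp¹,Ile⁸]angiotensin II, set at 100.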

The test system of test [8] is Rattus norvegicus. The test is described as follows: Pressor activity in ganglion-blocked vagotomized rat assessed as rise in blood pressure at 250 ng/kg/min, iv administered as infusion measured after 30 mins relative to control.
The subject of test [9] is Rattus norvegicus. The experiment in a line: Pressor activity in ganglion-blocked vagotomized rat assessed as rise in blood pressure at 250 ng/kg/min, iv administered as infusion measured after 10 mins relative to control.
Test [10] relates to Rattus norvegicus. The experiment in a line: Pressor activity in ganglion-blocked vagotomized rat assessed as rise in blood pressure at 250 ng/kg/min, iv administered as infusion measured after 3 mins relative to control.

Where a SMILES comes first, the peptide text is derived from it. [ ]: non-standard residue; d: D form. The star is where a group is joined. Guanidinoacetyl = N=C(N)NCC(=O)*; NMeI = CC[C@H](C)[C@H](NC)C(=O)O; Me2Gly = CN(C)CC(=O)*; Sar = CNCC(=O)O

For `CC[C@H](C)[C@H](NC(=O)[C@H](Cc1ccc(O)cc1)NC(=O)[C@@H](NC(=O)[C@H](CCCN=C(N)N)NC(=O)CNC)C(C)C)C(=O)N[C@@H](Cc1c[nH]cn1)C(=O)N1CCC[C@H]1C(=O)N[C@H](C(=O)O)[C@@H](C)O` (H-[Sar]RVYIHPT-OH), the Activity in the test on Rattus norvegicus [1] stood at 9.66 mmHg; with Rattus norvegicus [5], 9.2 mmHg; in the test on Rattus norvegicus [6], 9.46 mmHg. Also, in test [2], the Kb is 1.62 nM. Further, the ED20 with Rattus norvegicus [3] came out at 44.55 ng. Besides, the Ratio in the test with Rattus norvegicus [4] came out at 26.9; with Rattus norvegicus [7] it was 0.6. In addition, in the test filed under Oryctolagus cuniculus, the log K was 8.1.

Turning to `CC[C@H](C)[C@H](NC(=O)[C@H](Cc1ccc(O)cc1)NC(=O)[C@@H](NC(=O)[C@H](CCCNC(=N)N)NC(=O)CNC(=N)N)C(C)C)C(=O)N[C@@H](Cc1cnc[nH]1)C(=O)N1CCC[C@H]1C(=O)N[C@H](C(=O)O)[C@@H](C)O` (Guanidinoacetyl-RVYIHPT-OH), the Activity was found to be 3.5 mmHg in the test with Rattus norvegicus [8], 0.75 mmHg in the test on Rattus norvegicus [9] and 0.5 mmHg in the test on Rattus norvegicus [10]. Also, the Kb in test [2] was 58.9 nM. In addition, the ED20 with Rattus norvegicus [3] came to 1.14 ng. For the same molecule, the Ratio is on record as 1.02 in the test with Rattus norvegicus [4] and 0.15 with Rattus norvegicus [7]. The log K in the test filed under Oryctolagus cuniculus was determined as 2.12.

H-RVYIHPT-OH: the Activity in the test with Rattus norvegicus [8] was 4.5 mmHg; in the test with Rattus norvegicus [9] it was 1.5 mmHg; in the test on Rattus norvegicus [10] it was 0.5 mmHg. The Kb in test [2] is 29.5 nM. Besides, the ED20 in the test with Rattus norvegicus [3] is recorded as 3.01 ng. Moreover, the Ratio in the test with Rattus norvegicus [4] was 1.47; in the test with Rattus norvegicus [7] it was 0.24. Moreover, in the test listed under Oryctolagus cuniculus, the log K is 2.83.

`CC[C@H](C)[C@H](NC(=O)[C@H](Cc1ccc(O)cc1)NC(=O)[C@@H](NC(=O)[C@H](CCCNC(=N)N)NC(=O)CNC)C(C)C)C(=O)N[C@@H](Cc1cnc[nH]1)C(=O)N1CCC[C@H]1C(=O)N[C@H](C(=O)O)[C@@H](C)OC`: the Activity with Rattus norvegicus [1] was 15.88 mmHg; in the test on Rattus norvegicus [5], 15.06 mmHg; with Rattus norvegicus [6], 13.82 mmHg. The Kb in [2] is 1.74 nM. In the test on Rattus norvegicus [3], the ED20 is given as 95.26 ng. Also, the figures for the Ratio in the test with Rattus norvegicus [4] and in the test on Rattus norvegicus [7] were 62.52 and 0.48, respectively. The log K in the test filed under Oryctolagus cuniculus came out at 8.39.

Take `CC[C@H](C)[C@H](NC)C(=O)N[C@@H](CCCNC(=N)N)C(=O)N[C@H](C(=O)N[C@@H](Cc1ccc(O)cc1)C(=O)N[C@H](C(=O)N[C@@H](Cc1cnc[nH]1)C(=O)N1CCC[C@H]1C(=O)N[C@H](C(=O)O)[C@@H](C)O)[C@@H](C)CC)C(C)C` (H-[NMeI]RVYIHPT-OH): the Activity was 8.05 mmHg in the test with Rattus norvegicus [8], 6.66 mmHg in the test on Rattus norvegicus [9] and 4.33 mmHg with Rattus norvegicus [10]. In test [2], the Kb was 20.9 nM. In addition, in the test on Rattus norvegicus [3], the ED20 was found to be 3.59 ng. The Ratio stood at 2.37 in the test with Rattus norvegicus [4] and 0.12 with Rattus norvegicus [7]. The log K in the test filed under Oryctolagus cuniculus came to 2.48.

Turning to `CC[C@H](C)[C@H](NC(=O)[C@H](Cc1ccc(O)cc1)NC(=O)[C@@H](NC(=O)[C@H](CCCNC(=N)N)NC(=O)CN(C)C)C(C)C)C(=O)N[C@@H](Cc1cnc[nH]1)C(=O)N1CCC[C@H]1C(=O)N[C@H](C(=O)O)[C@@H](C)O` (Me2Gly-RVYIHPT-OH), the Activity is on record as 12.57 mmHg in the test on Rattus norvegicus [1], 11.71 mmHg in the test with Rattus norvegicus [5] and 7.5 mmHg in the test with Rattus norvegicus [6]. Moreover, the Kb in test [2] is 29.5 nM. Further, the ED20 with Rattus norvegicus [3] is 7.7 ng. Further, the Ratio is 4.49 in the test with Rattus norvegicus [4] and 0.38 in the test on Rattus norvegicus [7]. The molecule further had a log K in the test filed under Oryctolagus cuniculus of 2.83.

Regarding `CC[C@H](C)[C@H](NC(=O)[C@H](Cc1ccc(O)cc1)NC(=O)[C@@H](NC(=O)[C@H](CCCNC(=N)N)NC(=O)CNC)C(C)C)C(=O)N[C@@H](Cc1cnc[nH]1)C(=O)N1CCC[C@H]1C(=O)N[C@@H](COC)C(=O)O`, the Activity in the test with Rattus norvegicus [1] is given as 16.16 mmHg; in the test with Rattus norvegicus [5], 11.16 mmHg; with Rattus norvegicus [6] it was 15.66 mmHg. For the same molecule, the Kb in [2] was 0.219 nM. Also, the ED20 in the test on Rattus norvegicus [3] turned out to be 37 ng. Besides, the Ratio in the test with Rattus norvegicus [4] is listed as 24.04; in the test with Rattus norvegicus [7], 0.49. Besides, the log K in the test listed under Oryctolagus cuniculus came out at 5.58.

For the origin of these results see ChEMBL document CHEMBL3244219, “Synthesis of [1-sarcosine, 8-O-methylserine]angiotensin II and 1-substituted analogues of [8-threonine]angiotensin II as antagonists of angiotensin II” (J Med Chem, 1977).
